Assay results as given in ChEMBL document CHEMBL3351498, “Identification of key structural characteristics of Schisandra chinensis lignans involved in P-glycoprotein inhibition” (2014).

Experiments:
[1] = Potentiation of 0.2 uM doxorubicin-induced cytotoxicity in human HL60/MDR cells assessed as viable cells at 25 uM after 48 hrs by WST assay relative to control; format: functional
[2] = Potentiation of doxorubicin-induced cell cycle arrest in human HL60/MDR cells assessed as accumulation at S phase at 25 uM after 48 hrs by flow cytometry (reference value: 59.0 %); format: functional
[3] = Potentiation of 0.02 uM doxorubicin-induced cytotoxicity in human HL60/MDR cells assessed as viable cells at 25 uM after 48 hrs by WST assay relative to control; format: functional
[4] = Potentiation of doxorubicin-induced cell cycle arrest in human HL60/MDR cells assessed as accumulation at G2/M phase at 25 uM after 48 hrs by flow cytometry (reference value: 59.0 %); format: functional
[5] = Cytotoxicity against human HL60/MDR cells assessed as viable cells at 25 uM after 48 hrs by WST assay; format: functional; settings: for viability at 25 µM: Homo sapiens, HL60/MDR, 48 h, read-out: Activity
[6] = Potentiation of doxorubicin-induced cell cycle arrest in human HL60/MDR cells assessed as accumulation at G1 phase at 25 uM after 48 hrs by flow cytometry (reference value: 59.0 %); format: functional
[7] = Potentiation of 0.6 uM doxorubicin-induced cytotoxicity in human HL60/MDR cells assessed as viable cells at 25 uM after 48 hrs by WST assay relative to control; format: functional
[8] = Cell cycle arrest in human HL60/MDR cells assessed as accumulation at G2/M phase at 25 uM after 48 hrs by flow cytometry (reference value: 11.3 %); format: functional, cell-based
In short: (§1)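 HL60/MDR cells (about 5 × 10^5 cells/mL) exposed 48 h under standard culture to doxorubicin (0.2 and/or 0.02 μM) or lignan (25 μM) alone; DMSO-treated control. Cells fixed in 70% ethanol 30 min at room temperature, RNase A (17 μg/mL) 37 °C 30 min, PI (3 μg/mL) 10 min dark; DNA content by flow cytometry, FL3 (620 nm), 10 000–20 000 events.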

[9] = Cell cycle arrest in human HL60/MDR cells assessed as accumulation at G1 phase at 25 uM after 48 hrs by flow cytometry (reference value: 59.0 %); format: functional, cell-based; in short: as §1
[10] = Cell cycle arrest in human HL60/MDR cells assessed as accumulation at S phase at 25 uM after 48 hrs by flow cytometry (reference value: 29.9 %); format: functional, cell-based; in short: as §1
[11] = Cell cycle arrest in human HL60/MDR cells assessed as accumulation at S phase at 0.02 uM after 48 hrs by flow cytometry (reference value: 29.9 %); format: functional, cell-based; in short: as §1
[12] = Cytotoxicity against human HL60/MDR cells assessed as viable cells at 0.2 uM after 48 hrs by WST assay; format: functional; settings: read-out: Activity
In short: (§2)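 Doxorubicin-resistant HL60/MDR cells seeded at 5 × 10^4 cells/mL and held 48 h at 37 °C with doxorubicin (0.02, 0.2, 0.6 μM) alone or plus modulator (25 μM). WST-1 (1 mM) with 0.2 mM MMPM then added for 4 h; absorbance at 450 nm. Viability given as % of untreated cells; two independent experiments, each in triplicate.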

[13] = Cell cycle arrest in human HL60/MDR cells assessed as accumulation at G1 phase at 0.2 uM after 48 hrs by flow cytometry (reference value: 59.0 %); format: functional, cell-based; settings: in the assay text read “G2/M phase” for “G1 phase”; in short: as §1
[14] = Cytotoxicity against human HL60/MDR cells assessed as viable cells at 0.02 uM after 48 hrs by WST assay; format: functional; settings: read-out: Activity; in short: as §2
[15] = Cytotoxicity against human HL60/MDR cells assessed as viable cells at 0.6 uM after 48 hrs by WST assay; format: functional; settings: read-out: Activity; in short: as §2
[16] = Cell cycle arrest in human HL60/MDR cells assessed as accumulation at G2/M phase at 0.02 uM after 48 hrs by flow cytometry (reference value: 11.3 %); format: functional, cell-based; in short: as §1
[17] = Cell cycle arrest in human HL60/MDR cells assessed as accumulation at S phase at 0.2 uM after 48 hrs by flow cytometry (reference value: 29.9 %); format: functional, cell-based; in short: as §1
[18] = Cell cycle arrest in human HL60/MDR cells assessed as accumulation at G2/M phase at 0.2 uM after 48 hrs by flow cytometry (reference value: 11.3 %); format: functional, cell-based; in short: as §1
[19] = Cell cycle arrest in human HL60/MDR cells assessed as accumulation at G1 phase at 0.02 uM after 48 hrs by flow cytometry (reference value: 59.0 %); format: functional, cell-based; in short: as §1

COc1cc2c(c(OC)c1OC)-c1c(cc(OC)c(OC)c1OC)C[C@H](C)[C@H](C)C2 [SCHISANDRIN A]
Activity [1]: 52%
Activity [2]: 10.9%
Activity [3]: 106%
Activity [4]: 67.9%
Activity [5]: 92%
Activity [6]: 21.2%
Activity [7]: 43%

COc1cc2c(c(OC)c1OC)-c1c(cc3c(c1OC)OCO3)C[C@H](C)[C@H](C)C2
Activity [8]: 8.8%
Activity [9]: 64.8%
Activity [10]: 26.4%

COc1cc2c(c(OC)c1OC)-c1c(cc(OC)c(OC)c1OC)C[C@H](C)[C@H](C)C2 (single isomer, unassigned; atropisomer 1) [SCHISANDRIN A]
Activity [1]: 48%
Activity [3]: 108%
Activity [5]: 144%
Activity [7]: 39%

COc1cc2c(c(OC)c1OC)-c1c(cc3c(c1OC)OCO3)C[C@H](C)[C@H](C)C2 [WUWEIZISU B]
Activity [1]: 42%
Activity [2]: 22.7%
Activity [3]: 121%
Activity [4]: 36.9%
Activity [5]: 128%
Activity [6]: 40.4%
Activity [7]: 39%

COc1cccc2c1C(=O)c1c(O)c3c(c(O)c1C2=O)C[C@@](O)(C(=O)CO)C[C@@H]3O[C@H]1C[C@H](N)[C@H](O)[C@H](C)O1 [DOXORUBICIN]
Activity [11]: 28.3%
viability at 0.2 µM [12]: 83%
Activity [13]: 36.9%
viability at 0.02 µM [14]: 109%
viability at 0.6 µM [15]: 91%
Activity [16]: 16%
Activity [17]: 11%
Activity [18]: 52%
Activity [19]: 55.8%

COc1cc2c(c(OC)c1OC)-c1c(cc(OC)c(OC)c1OC)C[C@H](C)[C@H](C)C2
Activity [8]: 12.1%
Activity [9]: 57.3%
Activity [10]: 30.5%

COc1cc2c(c(OC)c1OC)-c1c(cc3c(c1OC)OCO3)C[C@H](C)[C@H](C)C2 (single isomer, unassigned; atropisomer 1) [WUWEIZISU B]
Activity [1]: 66%
Activity [3]: 94%
Activity [5]: 102%
Activity [7]: 38%

COc1cc2c(c(OC)c1OC)-c1c(cc3c(c1OC)OCO3)CC(C)C(C)C2 (racemic) [SCHISANDRIN B]
Activity [1]: 41%
Activity [3]: 117%
viability at 25 µM [5]: 88%
Activity [7]: 36%

COc1cc2c(c(OC)c1OC)-c1c(cc3c(c1OC)OCO3)C[C@@H](C)[C@@H](C)C2 (single isomer, unassigned; atropisomer 2) [KADSURANIN]
Activity [1]: 97%
Activity [3]: 100%
viability at 25 µM [5]: 106%
Activity [7]: 81%
